Data published in ChEMBL document CHEMBL1821623, “Anti-influenza virus polyketides from the acid-tolerant fungus Penicillium purpurogenum JS03-21” (J Nat Prod, 2011).

What follows are compounds tested on OVCAR-3 (assay: Cytotoxicity against human OVCAR3 cells).
Format: functional
For `CCCCC[C@@H]1Cc2cc(O)c(C(=O)O)c3c2[C@H](C[C@]2(OC[C@H](CC(=O)C(C)(CC)C(=O)OC)[C@H]2C)O3)O1` (stereo not given in full) [BERKELIC ACID], the GI50 was 0.091 µM.

Each compound was assayed on Influenza A virus (assay: Antiviral activity against Influenza A virus H1N1 infected in MDCK cells assessed as compound concentration required for inhibiting influenza virus yield at 48 h post-infection by crystal violet staining based CPE inhibition assay).
Format: functional, organism-based
Summary of the method: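 CPE-inhibition assay against influenza A (H1N1). Ribavirin was the positive control. Activity was reported as an IC50 in μM.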
For `CC1=C(O)C(=O)c2cc(O)c(O)cc2C1=O`, the IC50 was > 200 µM.
`C/C=C/C1=CC2=CC(=O)[C@@](C)(OC(=O)c3c(C)cc(O)cc3O)C(=O)[C@@]2(O)CO1` gave an IC50 of 64 µM.
Work on `O=Cc1cc(C(=O)O)cc(O)c1C(=O)c1c(O)cccc1O` yielded an IC50 of 58.6 µM.
For `C/C=C/C1=CC2=CC(=O)[C@@](C)(OC(=O)c3c(C)cc(O)cc3O)C(=O)C2=CO1`, the IC50 was > 200 µM.
For `CCC[C@]1(OC)OC(=O)c2c1cc(O)c(O)c2C` [PURPURESTER A], the IC50 was 85.3 µM.
With `CC/C=C1\OC(=O)c2c1cc(O)c(O)c2C` [PURPURESTER B] the IC50 was > 200 µM.
In the case of `C/C=C/C1=CC2=CC(=O)[C@@](C)(OC(=O)c3c(C)cc(O)cc3O)C(=O)[C@@]2(O)[C@@H](O)O1` [PURPURQUINONE A], the IC50 is reported as > 200 µM.
`C/C=C/C1=CC2=CC(=O)[C@@](C)(OC(=O)c3c(O)cc(O)c(O)c3C)C(=O)[C@@]2(O)[C@@H](O)O1` [PURPURQUINONE B] gave an IC50 of 61.3 µM.
`NC(=O)c1ncn([C@@H]2O[C@H](CO)[C@@H](O)[C@H]2O)n1` [RIBAVIRIN] gave an IC50 of 101 µM.
